The subject of one assay is REH. The assay is described as follows: Cytotoxicity against human REH cells overexpressing GR assessed as reduction in cell viability measured after 3 days by resazurin based assay. The assay is classed as functional. The gist of the method:
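REH B-ALL cells (naturally GR-null) were lentivirally infected with GFP-T2A-GR, and the top 10% GFP sorted population was used. Cells grown in RPMI + 10% FBS, seeded at 9,000 cells/well in 384-well format. DMSO serial dilutions (2500 µM to 0.01 µM stocks) were diluted 1:500 and then added 1:1, giving 0.1% final DMSO. Exposure 72 h. Read-out: PrestoBlue fluorescence (Ex 560/Em 590), normalized to DMSO-only wells. EC50 by 4-parameter fit per replicate, at least 6 replicates.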
On the technique in general: Resazurin is reduced to fluorescent resorufin, in cell work by metabolically active cells.

Assay [1] deals with T1, Glucocorticoid receptor (Homo sapiens) (UniProt P04150).
T1 sequence (whole entry): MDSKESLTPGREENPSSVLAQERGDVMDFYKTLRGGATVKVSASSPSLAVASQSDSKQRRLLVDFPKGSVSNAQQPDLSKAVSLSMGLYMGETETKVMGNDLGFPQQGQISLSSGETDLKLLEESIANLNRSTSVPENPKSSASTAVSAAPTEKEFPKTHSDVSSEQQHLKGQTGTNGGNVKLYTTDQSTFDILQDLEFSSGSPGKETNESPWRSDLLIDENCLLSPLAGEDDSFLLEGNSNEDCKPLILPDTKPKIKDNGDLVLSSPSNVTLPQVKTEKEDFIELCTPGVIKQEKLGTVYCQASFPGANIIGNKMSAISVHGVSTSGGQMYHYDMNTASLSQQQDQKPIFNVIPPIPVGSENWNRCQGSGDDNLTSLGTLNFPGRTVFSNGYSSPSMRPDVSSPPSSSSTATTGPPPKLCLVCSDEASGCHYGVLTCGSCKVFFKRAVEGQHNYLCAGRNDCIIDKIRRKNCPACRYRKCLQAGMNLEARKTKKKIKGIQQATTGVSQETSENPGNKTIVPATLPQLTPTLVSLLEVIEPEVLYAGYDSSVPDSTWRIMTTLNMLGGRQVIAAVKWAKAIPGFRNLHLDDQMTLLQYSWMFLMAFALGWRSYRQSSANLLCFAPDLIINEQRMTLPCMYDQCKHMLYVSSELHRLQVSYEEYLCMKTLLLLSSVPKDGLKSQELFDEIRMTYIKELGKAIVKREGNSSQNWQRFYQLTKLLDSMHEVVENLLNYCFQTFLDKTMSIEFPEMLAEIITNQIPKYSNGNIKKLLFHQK
Conditions: HEK293T, filed as modulator, time 22.0 min; call rule not given here.

Another assay has as its target T2, Glucocorticoid receptor (Homo sapiens, UniProt P04150).
T2 sequence (P04150 whole entry): T1 sequence (whole entry)
The assay is described as follows: Induction of translocation of human glucocorticoid receptor expressed in HEK293T cells transduced with lentiviral vector expressing H2B-mCherry and GFP-GR assessed as effective dissociation constant measured every 130 sec for 22 mins by fluorescence imaging analysis. The assay is classed as cell-based.

Setting [2] is: Homo sapiens, REH, 72 h, read-out: EC50.

For orientation: EC50 means the concentration at which the effect is half-maximal. In general, Kd refers to the equilibrium constant for the complex coming apart. As for `C[C@]12Cc3cnn(-c4ccccc4)c3C=C1CC[C@@H]1[C@@H]2[C@@H](O)C[C@@]2(C)[C@H]1CC[C@]2(O)C(=O)CO`, in the assay with REH (setting [2]), the EC50 was determined as 2.3 nM. In addition, the T1/2 in assay [1] was 2.67 min. The dissociation constant (Kd) at Glucocorticoid receptor (read-out: Kd) came to 2.2 nM.
Taken in the same sequence, the figures for `C[C@]12Cc3cn(-c4ccc(F)cc4)nc3C=C1CC[C@@H]1[C@@H]2[C@@H](O)C[C@@]2(C)[C@H]1CC[C@]2(O)C(=O)CO` were 225 nM, 4.33 min and 138 nM.
Take `C[C@@H]1C[C@H]2[C@@H]3CCC4=CC(=O)C=C[C@]4(C)[C@@]3(F)[C@@H](O)C[C@]2(C)[C@@]1(O)C(=O)CO` [DEXAMETHASONE]: the EC50 in the assay with REH (setting [2]) turned out to be 6.7 nM.
For the compound `CCCCCCn1ncc2c1C=C1CC[C@@H]3[C@H]([C@@H](O)C[C@@]4(C)[C@H]3CC[C@]4(O)C(=O)CO)[C@@]1(C)C2`, the 50% effective concentration (EC50) with REH (setting [2]) came out at 27 nM. Further, the T1/2 in assay [1] stood at 2.1 min. Also, the equilibrium dissociation constant (Kd) on Glucocorticoid receptor (read-out: Kd) came to 9 nM.
Consider `Cc1ccc(-n2cc3c(n2)C=C2CC[C@@H]4[C@H]([C@@H](O)C[C@@]5(C)[C@H]4CC[C@]5(O)C(=O)CO)[C@@]2(C)C3)cc1`, for which, in the assay with REH (setting [2]), the EC50 was found to be 7270 nM. Besides, on Glucocorticoid receptor (read-out: Kd), the dissociation constant (Kd) is 883 nM.
Turning to `CCCCCCn1cc2c(n1)C=C1CC[C@@H]3[C@H]([C@@H](O)C[C@@]4(C)[C@H]3CC[C@]4(O)C(=O)CO)[C@@]1(C)C2`, the EC50 entry with REH (reh) is on record as “Not Active”.
With `COc1cccc(-n2ncc3c2C=C2CC[C@@H]4[C@H]([C@@H](O)C[C@@]5(C)[C@H]4CC[C@]5(O)C(=O)CO)[C@@]2(C)C3)c1`, the 50% effective concentration (EC50) in the assay with REH (setting [2]) worked out at 346 nM. This compound returned a T1/2 in assay [1] of 4.17 min.
For `C[C@]12Cc3cnn(-c4ccc(F)cc4)c3C=C1CC[C@@H]1[C@@H]2[C@@H](O)C[C@@]2(C)[C@H]1CC[C@]2(O)C(=O)CO`, the 50% effective concentration (EC50) with REH (setting [2]) came to 1.4 nM. In assay [1], this compound yielded a T1/2 of 2.2 min. In addition, the Kd at Glucocorticoid receptor (read-out: Kd) was found to be 2.6 nM.
Turning to `C[C@]12Cc3cn(-c4ccccc4)nc3C=C1CC[C@@H]1[C@@H]2[C@@H](O)C[C@@]2(C)[C@H]1CC[C@]2(O)C(=O)CO`, the EC50 with REH (setting [2]) came out at 1.3 nM. Further, in assay [1], the T1/2 was determined as 2.63 min. Besides, the Kd at Glucocorticoid receptor (read-out: Kd) worked out at 2.2 nM.
`COc1cccc(-n2cc3c(n2)C=C2CC[C@@H]4[C@H]([C@@H](O)C[C@@]5(C)[C@H]4CC[C@]5(O)C(=O)CO)[C@@]2(C)C3)c1`: the equilibrium dissociation constant (Kd) result on Glucocorticoid receptor (hek293t) is recorded as “Not Active”.

These data come from ChEMBL document CHEMBL4680066, “Deacylcortivazol-like pyrazole regioisomers reveal a more accommodating expanded binding pocket for the glucocorticoid receptor” (RSC Med Chem, 2021).
